Blank lines part the entries; values can stand above or below the compound they belong to. Activity calls are given as the source filed them. The rule behind the calls is not given here.
What was measured:
[1] = organism: Mus musculus; assay: Inhibition of the GBL-induced increase in DOPA synthesis in mice; IA = inactive; format: functional, organism-based
[2] = biological target: T1, Alpha-1 adrenergic receptor (Mus musculus) (UniProt P97714+P97717+P97718); assay: Inhibition of noradrenaline lethal effects in mice as alpha-1 induced adrenoceptor antagonist activity; format: functional
T1 sequence (P97714 whole entry, looked up): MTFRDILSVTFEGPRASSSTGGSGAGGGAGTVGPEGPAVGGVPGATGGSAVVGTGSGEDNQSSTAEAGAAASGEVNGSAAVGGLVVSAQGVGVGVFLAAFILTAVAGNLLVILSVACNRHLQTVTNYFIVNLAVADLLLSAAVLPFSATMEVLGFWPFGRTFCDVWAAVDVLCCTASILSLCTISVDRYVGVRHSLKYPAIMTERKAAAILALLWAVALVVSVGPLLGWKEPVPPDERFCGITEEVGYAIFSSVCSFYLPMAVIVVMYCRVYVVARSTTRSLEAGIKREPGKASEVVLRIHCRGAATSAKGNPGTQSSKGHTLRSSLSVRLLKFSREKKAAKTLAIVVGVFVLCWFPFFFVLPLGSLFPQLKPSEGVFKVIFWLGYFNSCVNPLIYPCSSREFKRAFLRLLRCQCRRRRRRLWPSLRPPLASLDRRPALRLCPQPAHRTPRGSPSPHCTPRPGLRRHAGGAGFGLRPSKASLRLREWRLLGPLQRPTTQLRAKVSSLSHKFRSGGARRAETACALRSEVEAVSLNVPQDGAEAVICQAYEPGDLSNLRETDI
T1 sequence (P97717 whole entry, looked up): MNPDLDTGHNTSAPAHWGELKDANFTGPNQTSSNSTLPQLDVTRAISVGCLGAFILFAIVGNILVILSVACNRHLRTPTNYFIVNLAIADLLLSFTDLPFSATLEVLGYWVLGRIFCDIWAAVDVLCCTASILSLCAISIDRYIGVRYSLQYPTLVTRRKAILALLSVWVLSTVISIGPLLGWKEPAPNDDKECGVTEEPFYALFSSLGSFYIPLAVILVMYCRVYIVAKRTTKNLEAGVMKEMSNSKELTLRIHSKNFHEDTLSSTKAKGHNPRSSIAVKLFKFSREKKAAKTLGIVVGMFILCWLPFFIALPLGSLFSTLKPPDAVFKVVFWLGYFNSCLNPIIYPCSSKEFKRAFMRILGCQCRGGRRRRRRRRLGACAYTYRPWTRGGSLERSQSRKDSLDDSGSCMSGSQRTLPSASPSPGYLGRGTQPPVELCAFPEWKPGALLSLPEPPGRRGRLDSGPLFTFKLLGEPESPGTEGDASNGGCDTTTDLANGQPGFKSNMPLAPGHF
T1 sequence (P97718 whole entry, looked up): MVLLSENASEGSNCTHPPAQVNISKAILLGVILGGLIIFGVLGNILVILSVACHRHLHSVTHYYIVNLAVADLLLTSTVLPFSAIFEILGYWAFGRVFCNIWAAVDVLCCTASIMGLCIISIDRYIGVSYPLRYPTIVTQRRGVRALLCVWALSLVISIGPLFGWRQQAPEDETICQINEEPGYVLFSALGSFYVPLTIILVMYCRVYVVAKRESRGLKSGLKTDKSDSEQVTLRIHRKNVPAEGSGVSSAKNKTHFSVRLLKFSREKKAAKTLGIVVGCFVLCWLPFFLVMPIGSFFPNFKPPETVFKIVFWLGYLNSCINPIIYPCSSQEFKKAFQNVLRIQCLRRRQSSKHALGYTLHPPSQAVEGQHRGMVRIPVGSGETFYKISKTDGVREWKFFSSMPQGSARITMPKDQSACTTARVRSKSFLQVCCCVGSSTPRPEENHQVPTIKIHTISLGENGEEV

[3] = organism: Mus musculus; assay: Inhibition of the GBL-induced increase in DOPA accumulation in mice(DA auto receptor agonist activity); IA = inactive; format: functional, organism-based
[4] = organism: Mus musculus; assay: Induction of catalepsy in mice; format: functional
[5] = organism: Rattus norvegicus; assay: Inhibition of the APO-induced stereotyped behavior in rats
[6] = organism: Mus musculus; assay: post-synaptic DA receptor antagonist activity was evaluated by inhibition of the apomorphine-induced stereotyped behavior in mice. inactive at below given dose; format: functional
Procedure, shortened: (§1)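 Overnight-fasted mice (16-20 h), groups of 10, given compound orally 1 h before apomorphine 1.5 mg/kg sc in 0.9% saline. Stereotypy observed for 1 min every 10 min over 40 min, starting 20 min post-apomorphine, scored by a published scale. ED50 with 95% confidence limits by linear regression, µmol/kg po.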

[7] = ratio between ED50 values of DA receptor antagonist activity and catalepsy.; format: functional
[8] = organism: Mus musculus; assay: Inhibition of the GBL-induced increase in DOPA accumulation in mice(DA auto receptor agonist activity); format: functional
[9] = test system: Dopamine D2 receptor (Mus musculus); assay: post-synaptic dopamine […] antagonist activity evaluated by inhibition of the apomorphine-induced stereotyped behavior in mice.
[10] = organism: Rattus norvegicus; assay: Inhibition of the GBL-induced increase in DOPA synthesis in rats.
[11] = organism: Mus musculus; assay: post-synaptic DA receptor antagonist activity was evaluated by inhibition of the apomorphine-induced stereotyped behavior in mice. inactive at single given dose; format: functional; procedure, shortened: as §1
[12] = biological target: T1, Alpha-1 adrenergic receptor (Mus musculus); assay: Inhibition of the lethal effects of noradrenaline in mice (alpha-1 induced adrenoceptor antagonist activity); format: functional
[13] = organism: Mus musculus; assay: post-synaptic DA receptor antagonist activity was evaluated by inhibition of the apomorphine-induced stereotyped behavior in mice. 51% inhibition at single given dose.; format: functional; procedure, shortened: as §1
[14] = organism: Mus musculus; assay: post-synaptic DA receptor antagonist activity was evaluated by inhibition of the apomorphine-induced stereotyped behavior in mice. 49% inhibition at single given dose; format: functional; procedure, shortened: as §1
[15] = organism: Rattus norvegicus; assay: Inhibition of the APO-induced stereotyped behavior in rats.
[16] = organism: Mus musculus; assay: Induction of catalepsy in mice.; format: functional

ED50 [3]: inactive
SMILES: O=C(CCCN1CCC(O)(c2ccc(Cl)cc2)CC1)c1ccc(F)cc1 [HALOPERIDOL]
ED50 [1]: inactive
ED50 [2]: > 341 µmol/kg
ED50 [4]: 0.9 µmol/kg
ED50 [5]: 1.1 µmol/kg

SMILES: O=C1CCc2cc(OCCCCN3CCN(c4cccc(Cl)c4Cl)CC3)ccc2N1
ED50 [6]: > 22 µmol/kg

ED50 [9]: 0.7 µmol/kg
SMILES: Cc1c(N2CCN(CCCCOc3ccc4c(c3)NC(=O)CC4)CC2)cccc1[N+](=O)[O-]
Ratio [7]: 8.7
ED50 [8]: > 23 µmol/kg
ED50 [2]: > 146 µmol/kg
ED50 [4]: 5.9 µmol/kg

SMILES: O=C1CCc2ccc(OCCCCN3CCN(c4cccc(Cl)c4Cl)CC3)cc2N1 [ARIPIPRAZOLE]
ED50 [8]: 5.1 µmol/kg
ED50 [10]: 6.9 µmol/kg
ED50 [5]: 11.8 µmol/kg
ED50 [11]: > 22 µmol/kg
ED50 [12]: > 286 µmol/kg

SMILES: CC(=O)Nc1cccc(N2CCN(CCCCOc3ccc4c(c3)NC(=O)CC4)CC2)c1C
ED50 [6]: > 25 µmol/kg

SMILES: Cc1cccc(N2CCN(CCCCOc3ccc4c(c3)NC(=O)CC4)CC2)c1Br
ED50 [8]: > 21 µmol/kg

SMILES: O=C1CCc2ccc(OCCCCN3CCN(c4ccc(Cl)cc4)CC3)cc2N1
ED50 [6]: > 8 µmol/kg

ED50 [3]: inactive
SMILES: CN(C)CCCN1c2ccccc2Sc2ccc(Cl)cc21 [CHLORPROMAZINE]
ED50 [1]: inactive
ED50 [2]: 19.7 µmol/kg
ED50 [5]: 28.4 µmol/kg

ED50 [9]: 2.1 µmol/kg
SMILES: Cc1c(Br)cccc1N1CCN(CCCCOc2ccc3ccc(O)nc3c2)CC1

SMILES: O=C1CCc2ccc(OCCCCN3CCN(c4ccc(Cl)c(Cl)c4)CC3)cc2N1
ED50 ([11]; read-out: ED50): > 7 µmol/kg

ED50 [9]: 4.1 µmol/kg
SMILES: Cc1c(C#N)cccc1N1CCN(CCCCOc2ccc3c(c2)NC(=O)CC3)CC1

SMILES: Cc1ccc(Cl)cc1N1CCN(CCCCOc2ccc3c(c2)NC(=O)CC3)CC1
ED50 [6]: > 23 µmol/kg

SMILES: CCOc1ccccc1N1CCN(CCCCOc2ccc3c(c2)NC(=O)CC3)CC1
ED50 [8]: 0.65 µmol/kg
ED50 [2]: 7 µmol/kg
ED50 [4]: 4.4 µmol/kg

SMILES: N#Cc1ccccc1N1CCN(CCCCOc2ccc3c(c2)NC(=O)CC3)CC1
ED50 ([11]; read-out: ED50): > 23 µmol/kg

SMILES: Cc1ccc(N2CCN(CCCCOc3ccc4c(c3)NC(=O)CC4)CC2)cc1Cl
ED50 [6]: > 7 µmol/kg

SMILES: Cc1cc(Br)ccc1N1CCN(CCCCOc2ccc3c(c2)NC(=O)CC3)CC1
ED50 [13]: 21 µmol/kg

SMILES: Cc1c(Cl)cccc1N1CCN(CCCCOc2ccc3c(c2)NC(=O)CC3)CC1
ED50 [8]: 3.5 µmol/kg
ED50 [2]: > 299 µmol/kg
ED50 [4]: 5.6 µmol/kg

SMILES: Cc1c(F)cccc1N1CCN(CCCCOc2ccc3c(c2)NC(=O)CC3)CC1
ED50 [14]: 7.2 µmol/kg

SMILES: O=C1CCc2c(cccc2OCCCCN2CCN(c3cccc(Cl)c3Cl)CC2)N1
ED50 ([11]; read-out: ED50): > 22 µmol/kg

SMILES: Cc1c(Cl)cccc1N1CCN(CCCCCOc2ccc3c(c2)NC(=O)CC3)CC1
ED50 [6]: > 23 µmol/kg

SMILES: Cc1c(N)cccc1N1CCN(CCCCOc2ccc3c(c2)NC(=O)CC3)CC1
ED50 [6]: > 25 µmol/kg

ED50 [9]: 2.8 µmol/kg
SMILES: Cc1c(Cl)cccc1N1CCN(CCCCOc2ccc3ccc(O)nc3c2)CC1
Ratio [7]: 4.5
ED50 [8]: 20.1 µmol/kg
ED50 [4]: 12.6 µmol/kg
ED50 [12]: > 299 µmol/kg

ED50 [9]: 0.9 µmol/kg
SMILES: Oc1ccc2ccc(OCCCCN3CCN(c4cccc(Cl)c4Cl)CC3)cc2n1
ED50 [8]: > 22 µmol/kg
ED50 [12]: > 287 µmol/kg

SMILES: Cc1c(O)cccc1N1CCN(CCCCOc2ccc3c(c2)NC(=O)CC3)CC1
ED50 ([11]; read-out: ED50): > 8 µmol/kg

SMILES: O=C1CCc2ccc(OCCCCN3CCN(c4ccccc4[N+](=O)[O-])CC3)cc2N1
ED50 [6]: > 7 µmol/kg

ED50 [9]: 26 µmol/kg
SMILES: Cc1cccc(N2CCN(CCCOc3ccc4c(c3)NC(=O)CC4)CC2)c1C

SMILES: O=C1CCc2ccc(OCCCCN3CCN(c4ccccc4)CC3)cc2N1
ED50 [6]: > 28 µmol/kg

ED50 [9]: 0.24 µmol/kg
SMILES: CCOc1ccccc1N1CCN(CCCCOc2ccc3ccc(O)nc3c2)CC1
ED50 [8]: > 20 µmol/kg
ED50 [12]: > 127 µmol/kg

ED50 [9]: 41.3 µmol/kg
SMILES: Cc1cccc(N2CCN(CCCOc3ccc4ccc(O)nc4c3)CC2)c1C
Ratio [7]: > 1.4
ED50 [8]: 3.5 µmol/kg
ED50 [15]: 1860 µmol/kg
ED50 [2]: 151 µmol/kg
ED50 [10]: 15.1 µmol/kg

SMILES: Nc1ccccc1N1CCN(CCCCOc2ccc3c(c2)NC(=O)CC3)CC1
ED50 ([11]; read-out: ED50): > 25 µmol/kg

SMILES: Cc1c(Br)cccc1N1CCN(CCCCOc2ccc3c(c2)NC(=O)CC3)CC1
ED50 [8]: 1.3 µmol/kg

SMILES: Cc1cccc(N2CCN(CCCCOc3ccc4c(c3)NC(=O)CC4)CC2)c1C
ED50 [8]: 9.1 µmol/kg
ED50 [4]: 13.5 µmol/kg
ED50 [12]: > 314 µmol/kg

ED50 [9]: 3.4 µmol/kg
SMILES: Cc1cccc(N2CCN(CCCCOc3ccc4ccc(O)nc4c3)CC2)c1C
Ratio [7]: 3.1
ED50 [8]: 3.9 µmol/kg
ED50 [4]: 10.5 µmol/kg
ED50 [12]: > 156 µmol/kg

SMILES: O=C1CCc2ccc(OCCCCN3CCN(c4cc(Cl)cc(Cl)c4)CC3)cc2N1
ED50 [8]: > 22 µmol/kg
ED50 [12]: > 256 µmol/kg

SMILES: O=C1CCc2ccc(OCCCCN3CCN(c4ccc(Cl)cc4Cl)CC3)cc2N1
ED50 [6]: > 7 µmol/kg

SMILES: O=C1CCc2ccc(OCCCCN3CCN(c4c(Cl)cccc4Cl)CC3)cc2N1
ED50 ([11]; read-out: ED50): > 7 µmol/kg

SMILES: Cc1cccc(N2CCN(CCCCOc3ccc4c(c3)NC(=O)CC4)CC2)c1Cl
ED50 [8]: > 23 µmol/kg
ED50 [16]: 1.4 µmol/kg
ED50 [12]: > 150 µmol/kg

SMILES: O=C1CCc2ccc(OCCCCN3CCN(c4cc(Cl)cc(Cl)c4Cl)CC3)cc2N1
ED50 [8]: > 21 µmol/kg
ED50 [2]: > 265 µmol/kg

— ChEMBL document CHEMBL1131480, “Novel antipsychotic agents with dopamine autoreceptor agonist properties: synthesis and pharmacology of 7-[4-(4-phenyl-1-piperazinyl)butoxy]-3,4-dihydro-2(1H)-quinolinone derivatives” (1998)
